Consider 20 compounds from ChEMBL document CHEMBL4002595, “Metadynamics for Perspective Drug Design: Computationally Driven Synthesis of New Protein-Protein Interaction Inhibitors Targeting the EphA2 Receptor” (J Med Chem, 2017).

Series [1] deals with Ephrin type-A receptor 2 (Mus musculus) (UniProt Q03145). The series is described as follows: Displacement of biotinylated ephrin-A1-Fc from recombinant mouse EphA2 receptor up to 100 uM preincubated for 1 hr followed by biotinylated ephrin-A1-Fc addition measured after 4 hrs by ELISA method. Summed up: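 EphA2-Fc (1 µg mL⁻¹ in PBS pH 7.4) was coated overnight at 4 °C, then blocked with PBS + 0.5% BSA for 1 h at 37 °C. Compounds in 1% DMSO were added for 1 h at 37 °C. Biotinylated ephrin-A1-Fc was then added at its K_D for 4 h at 37 °C. Detection used streptavidin-HRP (20 min, RT), TMB/H₂O₂, HCl stop and A450. IC₅₀ came from one-site competition nonlinear regression; mean of ≥3 independent experiments.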
Sequence of Ephrin type-A receptor 2 (Mus musculus) (Q03145 whole entry): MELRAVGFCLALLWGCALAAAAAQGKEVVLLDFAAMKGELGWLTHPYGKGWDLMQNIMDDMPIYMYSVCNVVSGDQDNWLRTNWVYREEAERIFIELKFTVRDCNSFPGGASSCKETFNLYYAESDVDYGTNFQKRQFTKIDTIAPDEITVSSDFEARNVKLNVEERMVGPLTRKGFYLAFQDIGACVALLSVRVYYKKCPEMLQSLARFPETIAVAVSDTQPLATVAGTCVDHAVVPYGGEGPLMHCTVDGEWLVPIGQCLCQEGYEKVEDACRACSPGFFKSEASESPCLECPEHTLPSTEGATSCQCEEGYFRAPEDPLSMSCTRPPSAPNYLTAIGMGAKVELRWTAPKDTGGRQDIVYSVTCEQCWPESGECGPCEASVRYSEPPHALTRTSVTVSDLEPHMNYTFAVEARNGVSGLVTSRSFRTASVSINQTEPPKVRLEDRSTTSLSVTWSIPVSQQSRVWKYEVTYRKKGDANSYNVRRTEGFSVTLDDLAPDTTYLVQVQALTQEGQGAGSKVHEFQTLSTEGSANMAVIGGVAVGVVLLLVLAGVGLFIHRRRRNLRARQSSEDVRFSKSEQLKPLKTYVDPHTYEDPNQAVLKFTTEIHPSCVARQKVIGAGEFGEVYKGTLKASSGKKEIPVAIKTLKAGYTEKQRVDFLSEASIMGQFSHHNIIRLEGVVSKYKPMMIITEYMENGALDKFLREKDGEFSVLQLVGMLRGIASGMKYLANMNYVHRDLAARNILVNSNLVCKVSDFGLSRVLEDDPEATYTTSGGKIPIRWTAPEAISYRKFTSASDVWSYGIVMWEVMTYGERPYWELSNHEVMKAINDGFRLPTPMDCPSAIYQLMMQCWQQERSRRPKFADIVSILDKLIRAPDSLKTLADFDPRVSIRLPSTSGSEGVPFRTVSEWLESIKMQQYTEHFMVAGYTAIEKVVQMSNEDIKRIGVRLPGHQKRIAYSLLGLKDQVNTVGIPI
In general terms: An ELISA detects its analyte on a solid surface through an enzyme-linked reagent.

The subject of series [2] is Liver. The experiment in a line: Drug metabolism in mouse liver microsomes assessed as (S)-3-((S)-4-((5R,8R,9S,10S,13R,14S,17R)-10,13-dimethyl-3-oxohexadecahydro-1H-cyclopenta[a]phenanthren-17-yl)pentanamido)-4-(1H-indol-3-yl)butanoic acid formation by HPLC-ESI-MS/MS analysis. The format is ADME, microsome. A general note: Liver microsomes are vesicles of endoplasmic reticulum, rich in cytochrome P450 enzymes.

The nature of series [3]: Half-life in mouse liver microsomes at 1 uM in presence of NADPH by HPLC-ESI-MS/MS analysis. The format is ADME, microsome.
Series [4] can be described thus: Kinetic solubility in MOPS buffer at pH 7.4 measured after 4 hrs by HPLC-ESI-MS/MS analysis. The format is physicochemical. The conditions noted are these: read-out: Kinetic_solubility. Summed up: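 DMSO stock (10 mM) diluted into 50 mM MOPS pH 7.4, ionic strength 0.15 M with KCl, final 1% DMSO. Agitated 4 h at 25 ± 3 °C, centrifuged 1,000 g 10 min. Supernatant diluted 1:1 with MeOH containing internal standard, quantified by HPLC-ESI-MS/MS against per-compound MeOH calibration curves.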

A short description of series [5]: Cmax in mouse at 30 mg/kg, administered as single dose via oral gavage by HPLC-ESI-MS/MS analysis. In kind it is ADME, organism-based. Further details: dose 30 mg/kg, route oral. The conditions noted are these: in vivo. Summed up:
(§1)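 Male mice, fasted, groups of four; single oral gavage at 30 mg/kg in 0.5% methylcellulose (10/90 v/v). Tail-puncture blood at 5-7 time points between 15 and 1440 min, centrifuged 5000 rpm 10 min, plasma stored at -20 °C, quantified by HPLC-ESI-MS/MS. Reported as means ± SEM.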

Series [6] relates to Plasma. The series is described as follows: Drug uptake in mouse plasma at 30 mg/kg, administered as single dose via oral gavage after 120 min by HPLC-ESI-MS/MS analysis. The note with it: in vivo.
Series [7] addresses Ephrin type-A receptor 2 (Mus musculus, UniProt Q03145). The experiment in a line: Displacement of biotinylated ephrin-A1-Fc from recombinant mouse EphA2 receptor preincubated for 1 hr followed by biotinylated ephrin-A1-Fc addition measured after 4 hrs by ELISA method.
In series [8] the test system is Liver. The experiment in a line: Drug level in mouse liver microsomes treated with (S)-3-((S)-4-((5R,8R,9S,10S,13R,14S,17R)-3-hydroxy-10,13-dimethylhexadecahydro-1H-cyclopenta[a]phenanthren-17-yl)pentanamido)-4-(1H-indol-3-yl)butanoic acid by HPLC-ESI-MS/MS analysis.
Series [9] is described as follows: Tmax in mouse at 30 mg/kg, administered as single dose via oral gavage by HPLC-ESI-MS/MS analysis. The format is ADME, organism-based. The note with it: in vivo. In outline:
as §1

In series [10] the test system is Plasma. The series is described as follows: Drug uptake in mouse plasma at 30 mg/kg, administered as single dose via oral gavage after 24 hrs by HPLC-ESI-MS/MS analysis. The format is ADME, organism-based. The conditions noted are these: in vivo. In outline:
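Male mice (fasted, four per group) received a single esophageal gavage of 30 mg/kg in 0.5% methylcellulose. Tail-puncture blood was taken at 5–7 time points between 15 and 1440 min. Plasma was separated by centrifugation (5000 rpm, 10 min), stored at –20 °C and quantified by HPLC-ESI-MS/MS. Data are means ± SEM.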

Series [11] in a line: n-Octanol-buffer partition co-efficient, log D of the compound at pH 7.4 incubated overnight by shake-flask method. In kind it is physicochemical. Summed up: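 Shake-flask n-octanol/buffer partition at 25 ± 3 °C against 50 mM MOPS pH 7.4, ionic strength 0.15 M with KCl. Pre-saturated phases equilibrated overnight. Each phase diluted in MeOH with internal standard and analysed by HPLC-ESI-MS/MS. Mean of three independent partitions using different octanol/buffer volume ratios.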

The nature of series [12]: Stability in mouse plasma assessed as compound remaining at 1 uM after 24 hrs by HPLC-ESI-MS/MS analysis. The conditions noted are these: read-out: Stability. The format is ADME, cell-free. Summed up: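 Mouse plasma diluted to 80% (v/v) with 100 mM PBS pH 7.4. Compound added at 1 μM final with 1% v/v DMSO, held at 37 °C. Aliquots taken at intervals, quenched with two volumes MeCN, centrifuged 9,000 g 10 min at 4 °C. Percent remaining measured by HPLC-ESI-MS/MS.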

Converted amounts (≈) assume the structure as drawn. The source made the active and inactive calls.

Sequence of Ephrin type-A receptor 2 (Q03145 whole entry): as above

On to `C[C@H](CCC(=O)N[C@@H](CCc1ccccc1)CC(=O)O)[C@H]1CC[C@H]2[C@@H]3CC[C@@H]4C[C@H](O)CC[C@]4(C)[C@H]3CC[C@]12C`, for which, in series [1], the inhibition result was “inactive”. As to `CC(C)C[C@@H](CC(=O)O)NC(=O)CC[C@@H](C)[C@H]1CC[C@H]2[C@@H]3CC[C@@H]4C[C@H](O)CC[C@]4(C)[C@H]3CC[C@]12C`, the inhibition entry in series [1] is “inactive”. For `C[C@H](CCC(=O)N[C@H](CC(=O)O)Cc1c[nH]c2ccccc12)[C@H]1CC[C@H]2[C@@H]3CC[C@@H]4C[C@H](O)CC[C@]4(C)[C@H]3CC[C@]12C`, in [2], the Drug metabolism result is reported as “Metabolite_Detected”. Besides, the half-life (commonly the time needed for the level to fall by half in the phase considered) at 1 µM in series [3] was 0.28 h. For the same compound, the solubility kinetic at 4 h in [4] is 31.8 µM (≈ 18.3 µg/mL). Besides, the Cmax (in general, the peak of the concentration-time curve) in [5] turned out to be 10 nM. The Drug uptake entry in series [6] is on record as “Active”.

For the compound `C[C@H](CCC(=O)NCCCCC(=O)O)[C@H]1CC[C@H]2[C@@H]3CC[C@@H]4C[C@H](O)CC[C@]4(C)[C@H]3CC[C@]12C`, the inhibition result in series [1] is “inactive”. For `C[C@H](CCC(=O)N[C@H](CC(=O)O)Cc1csc2ccccc12)[C@H]1CC[C@H]2[C@@H]3CC[C@@H]4C[C@H](O)CC[C@]4(C)[C@H]3CC[C@]12C`, the IC50 (in general, the concentration at which inhibition is half-maximal) in series [7] turned out to be 1.8 µM. Consider `CSCC[C@@H](CC(=O)O)NC(=O)CC[C@@H](C)[C@H]1CC[C@H]2[C@@H]3CC[C@@H]4C[C@H](O)CC[C@]4(C)[C@H]3CC[C@]12C`, for which the 50% inhibitory concentration (IC50) in series [7] is 83 µM. In the case of `CO/N=C1\CC[C@@]2(C)[C@H](CC[C@@H]3[C@@H]2CC[C@]2(C)[C@@H]([C@H](C)CCC(=O)N[C@H](CC(=O)O)Cc4c[nH]c5ccccc45)CC[C@@H]32)C1`, the concentration for half-maximal inhibition (IC50) in series [7] stood at 13 µM. Regarding `CC(C)[C@@H](CC(=O)O)NC(=O)CC[C@@H](C)[C@H]1CC[C@H]2[C@@H]3CC[C@@H]4C[C@H](O)CC[C@]4(C)[C@H]3CC[C@]12C`, the IC50 in [7] came to 10 µM.

For `C[C@H](CCC(=O)N[C@H](CC(=O)O)Cc1c[nH]c2ccccc12)[C@H]1CC[C@H]2[C@@H]3CC[C@@H]4CC(=O)CC[C@]4(C)[C@H]3CC[C@]12C`, the Drug metabolism result in series [8] is recorded as “Metabolite_Detected”.

As to `C[C@H](CCC(=O)N[C@H](CC(=O)O)Cc1c[nH]c2ccccc12)[C@H]1CC[C@H]2[C@@H]3CC[C@@H]4CCCC[C@]4(C)[C@H]3CC[C@]12C`, the half-inhibitory concentration (IC50) in series [7] amounted to 28 µM. Take `C[C@H](CCC(=O)O)[C@H]1CC[C@H]2[C@@H]3CC[C@@H]4C[C@H](O)CC[C@]4(C)[C@H]3CC[C@]12C` [LITHOCHOLIC ACID]: in series [7], the IC50 stood at 79 µM. With `C[C@H](CCC(=O)N[C@H](CC(=O)O)Cc1ccccc1)[C@H]1CC[C@H]2[C@@H]3CC[C@@H]4C[C@H](O)CC[C@]4(C)[C@H]3CC[C@]12C`, in series [7], the half-inhibitory concentration (IC50) came to 18 µM. With `C[C@H](CCC(=O)N[C@H](CC(=O)O)Cc1c[nH]c2ccccc12)[C@H]1CC[C@H]2[C@@H]3CC[C@@H]4C[C@H](OC(N)=O)CC[C@]4(C)[C@H]3CC[C@]12C`, the Tmax (as a rule, the time from dosing to the highest level) in series [9] is 1 h. Further, in series [3], the half-life at 1 µM was 2.6 h. In addition, in series [4], the solubility kinetic at 4 h is 18.7 µM (≈ 11.6 µg/mL). For the same compound, in series [5], the Cmax came to 870 nM. For the same compound, the Drug uptake result in [10] is “Active”. Also, the logD (in general, lipophilicity at a set pH, counting ionised and neutral species) in [11] turned out to be 5.01. The remaining at 24 h, 1 µM in series [12] was found to be 98.2%. Also, the half-inhibitory concentration (IC50) in [7] came out at 0.8 µM. Consider `C[C@H](CCC(=O)N[C@H](CC(=O)O)Cc1c[nH]c2ccccc12)[C@H]1CC[C@H]2[C@@H]3CC[C@@H]4C/C(=N/O)CC[C@]4(C)[C@H]3CC[C@]12C`, for which the Tmax in series [9] stood at 1 h. For the same compound, in series [3], the half-life at 1 µM worked out at 1.01 h. For the same compound, the solubility kinetic at 4 h in series [4] came out at 51.9 µM (≈ 30.6 µg/mL). Moreover, in series [5], the maximum concentration (Cmax) turned out to be 400 nM. In [11], this compound displayed a logD of 4.23. The remaining at 24 h, 1 µM in series [12] worked out at 93.7%. Also, the IC50 in series [7] was 3.1 µM. Take `COC(=O)CCNC(=O)CC[C@@H](C)[C@H]1CC[C@H]2[C@@H]3CC[C@@H]4C[C@H](O)CC[C@]4(C)[C@H]3CC[C@]12C`: in series [1], the inhibition result is “inactive”.

With `C[C@H](CCC(=O)NCCS(=O)(=O)O)[C@H]1CC[C@H]2[C@@H]3CC[C@@H]4C[C@H](O)CC[C@]4(C)[C@H]3CC[C@]12C` [TAUROLITHOCHOLIC ACID], the half-maximal inhibitory concentration (IC50) in series [7] turned out to be 72 µM. As to `C[C@H](CCC(=O)N[C@H](CC(=O)O)c1ccccc1)[C@H]1CC[C@H]2[C@@H]3CC[C@@H]4C[C@H](O)CC[C@]4(C)[C@H]3CC[C@]12C`, the IC50 in [7] was 14 µM.

As to `C[C@H](CCC(=O)NCCC(=O)O)[C@H]1CC[C@H]2[C@@H]3CC[C@@H]4C[C@H](O)CC[C@]4(C)[C@H]3CC[C@]12C`, the IC50 in series [7] is 29 µM.

Take `C[C@H](CCC(=O)N[C@H](CC(=O)O)Cc1cccc2ccccc12)[C@H]1CC[C@H]2[C@@H]3CC[C@@H]4C[C@H](O)CC[C@]4(C)[C@H]3CC[C@]12C`: in [7], the IC50 was 3.9 µM. Turning to `C[C@H](CCC(=O)NCCCC(=O)O)[C@H]1CC[C@H]2[C@@H]3CC[C@@H]4C[C@H](O)CC[C@]4(C)[C@H]3CC[C@]12C`, in series [1], the inhibition result is “inactive”.
